Assays:
[1] = target: TGF-beta receptor type-2 (Homo sapiens) (UniProt P37173); assay: Inhibition of TGFBR2 at 3 uM
[2] = test system: Mast/stem cell growth factor receptor Kit (Homo sapiens), P10721 [V559D]; assay: Inhibition of KIT V559D mutant at 3 uM
[3] = test system: Mast/stem cell growth factor receptor Kit (Homo sapiens), P10721 [V559D,V654A]; assay: Inhibition of KIT V559D,V654A mutant at 3 uM
Rattus norvegicus [4] = species on record: Rattus norvegicus; conditions: 3 uM
[5] = target: Serine/threonine-protein kinase LATS1 (Homo sapiens) (UniProt O95835); assay: Inhibition of LATS1 at 3 uM
[6] = target: Cyclin-dependent kinase 19 (Homo sapiens) (UniProt Q9BWU1); assay: Inhibition of CDK11 at 3 uM
[7] = test system: Tyrosine-protein kinase ABL1 (Homo sapiens), P00519 [F317I]; assay: Inhibition of ABL1 F317I mutant at 3 uM
[8] = target: Mitogen-activated protein kinase 8 (Homo sapiens) (UniProt P45983); assay: Inhibition of JNK1 at 3 uM
[9] = target: Serine/threonine-protein kinase RIO2 (Homo sapiens) (UniProt Q9BVS4); assay: Inhibition of RIOK2 at 3 uM
[10] = target: AP2-associated protein kinase 1 (Homo sapiens) (UniProt Q2M2I8); assay: Inhibition of AAK1 at 3 uM
[11] = target: Glycogen synthase kinase-3 alpha (Homo sapiens) (UniProt P49840); assay: Inhibition of GSK3A at 3 uM
[12] = target: Testis-specific serine/threonine-protein kinase 1 (Homo sapiens) (UniProt Q9BXA7); assay: Inhibition of TSSK1 at 3 uM
[13] = target: Serine/threonine-protein kinase Nek7 (Homo sapiens) (UniProt Q8TDX7); assay: Inhibition of NEK7 at 3 uM
[14] = target: Serine/threonine-protein kinase Nek2 (Homo sapiens) (UniProt P51955); assay: Inhibition of NEK2 at 3 uM
[15] = target: Dual specificity mitogen-activated protein kinase kinase 1 (Homo sapiens) (UniProt Q02750); assay: Inhibition of MEK1 at 3 uM
[16] = target: Serine/threonine-protein kinase 24 (Homo sapiens) (UniProt Q9Y6E0); assay: Inhibition of MST3 at 3 uM
[17] = target: Maternal embryonic leucine zipper kinase (Homo sapiens) (UniProt Q14680); assay: Inhibition of MELK at 3 uM
[18] = target: Serine/threonine-protein kinase 3 (Homo sapiens) (UniProt Q13188); assay: Inhibition of MST2 at 3 uM
Chain of Serine/threonine-protein kinase 3 (Homo sapiens) (Q13188 whole entry): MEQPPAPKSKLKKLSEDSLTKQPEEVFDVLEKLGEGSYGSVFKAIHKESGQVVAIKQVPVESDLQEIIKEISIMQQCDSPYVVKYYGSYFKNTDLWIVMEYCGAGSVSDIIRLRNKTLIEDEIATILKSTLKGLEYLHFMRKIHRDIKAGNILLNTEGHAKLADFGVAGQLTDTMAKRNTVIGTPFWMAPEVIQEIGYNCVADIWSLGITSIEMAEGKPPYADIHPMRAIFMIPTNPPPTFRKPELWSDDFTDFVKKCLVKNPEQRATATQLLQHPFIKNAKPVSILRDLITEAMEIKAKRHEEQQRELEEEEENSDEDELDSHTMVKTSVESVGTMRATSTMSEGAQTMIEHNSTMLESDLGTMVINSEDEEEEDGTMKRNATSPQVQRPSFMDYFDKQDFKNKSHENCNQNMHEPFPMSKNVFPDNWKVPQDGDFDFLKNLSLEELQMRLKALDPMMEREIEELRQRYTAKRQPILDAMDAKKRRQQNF

[19] = target: Epidermal growth factor receptor (Homo sapiens) (UniProt P04626+P00533+Q15303+P21860); assay: Inhibition of EGFR L747-E749del,A750P mutant at 3 uM; type: protein assay
[20] = target: Homeodomain-interacting protein kinase 1 (Homo sapiens) (UniProt Q86Z02); assay: Inhibition of HIPK1 at 3 uM
[21] = target: Atypical kinase COQ8A, mitochondrial (Homo sapiens) (UniProt Q8NI60); assay: Inhibition of ADCK3 at 3 uM
[22] = target: Proto-oncogene tyrosine-protein kinase Src (Homo sapiens) (UniProt P12931); assay: Inhibition of SRC at 3 uM
[23] = target: Calcium/calmodulin-dependent protein kinase type II subunit delta (Homo sapiens) (UniProt Q13557); assay: Inhibition of CAMK2D at 3 uM
[24] = target: Serine/threonine-protein kinase ULK3 (Homo sapiens) (UniProt Q6PHR2); assay: Inhibition of ULK3 at 3 uM
[25] = target: Alpha-1D adrenergic receptor (Homo sapiens) (UniProt P25100); assay: Inhibition of human adrenergic Alpha-1D receptor at 3 uM
In short: (§1)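 Counter-screen binding/enzyme panel at single 3 μM, n=2; results as percent inhibition. Species per target as listed (rat NMDA, GABAA sites; human receptors, transporters; rabbit ACE).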

[26] = target: Serine/threonine-protein kinase 17A (Homo sapiens) (UniProt Q9UEE5); assay: Inhibition of DRAK1 at 3 uM
[27] = target: Casein kinase I isoform delta (Homo sapiens) (UniProt P48730); assay: Inhibition of CSNK1D at 3 uM
[28] = target: Myosin light chain kinase, smooth muscle (Homo sapiens) (UniProt Q15746); assay: Inhibition of MLCK at 3 uM
[29] = target: Serine/threonine-protein kinase Nek6 (Homo sapiens) (UniProt Q9HC98); assay: Inhibition of NEK6 at 3 uM
[30] = target: 5-hydroxytryptamine receptor 2A (Homo sapiens) (UniProt P28223); assay: Inhibition of human 5HT2 receptor at 3 uM; in short: as §1
[31] = target: Serine/threonine-protein kinase tousled-like 2 (Homo sapiens) (UniProt Q86UE8); assay: Inhibition of TLK2 at 3 uM
Chain of Serine/threonine-protein kinase tousled-like 2 (Homo sapiens) (Q86UE8 whole entry, looked up): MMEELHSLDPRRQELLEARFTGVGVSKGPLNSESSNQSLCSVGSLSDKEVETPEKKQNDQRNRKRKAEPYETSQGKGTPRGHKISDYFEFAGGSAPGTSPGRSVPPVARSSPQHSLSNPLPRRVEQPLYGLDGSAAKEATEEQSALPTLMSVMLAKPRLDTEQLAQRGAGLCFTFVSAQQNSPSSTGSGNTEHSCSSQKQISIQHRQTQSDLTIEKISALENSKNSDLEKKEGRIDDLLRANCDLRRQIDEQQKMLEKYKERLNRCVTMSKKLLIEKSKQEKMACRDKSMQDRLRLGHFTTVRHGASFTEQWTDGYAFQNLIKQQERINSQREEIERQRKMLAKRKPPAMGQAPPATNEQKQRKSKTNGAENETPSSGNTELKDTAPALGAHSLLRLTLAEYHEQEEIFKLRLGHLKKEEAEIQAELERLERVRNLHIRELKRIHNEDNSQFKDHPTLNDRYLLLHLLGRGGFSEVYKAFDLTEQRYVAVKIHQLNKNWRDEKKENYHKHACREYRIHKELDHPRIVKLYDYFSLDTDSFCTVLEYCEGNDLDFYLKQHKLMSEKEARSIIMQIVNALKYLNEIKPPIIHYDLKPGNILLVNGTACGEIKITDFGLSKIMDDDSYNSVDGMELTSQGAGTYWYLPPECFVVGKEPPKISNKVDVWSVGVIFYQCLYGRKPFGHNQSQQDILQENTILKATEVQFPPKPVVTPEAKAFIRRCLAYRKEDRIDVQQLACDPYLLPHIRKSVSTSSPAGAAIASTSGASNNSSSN

[32] = target: Sodium-dependent noradrenaline transporter (Homo sapiens) (UniProt P23975); assay: Inhibition of human NET at 3 uM; in short: as §1
[33] = target: Mitogen-activated protein kinase kinase kinase 11 (Homo sapiens) (UniProt Q16584); assay: Inhibition of MLK3 at 3 uM
[34] = target: Kappa-type opioid receptor (Homo sapiens) (UniProt P41145); assay: Inhibition of human kappa opioid receptor at 3 uM
Chain of Kappa-type opioid receptor (Homo sapiens) (P41145 whole entry, looked up): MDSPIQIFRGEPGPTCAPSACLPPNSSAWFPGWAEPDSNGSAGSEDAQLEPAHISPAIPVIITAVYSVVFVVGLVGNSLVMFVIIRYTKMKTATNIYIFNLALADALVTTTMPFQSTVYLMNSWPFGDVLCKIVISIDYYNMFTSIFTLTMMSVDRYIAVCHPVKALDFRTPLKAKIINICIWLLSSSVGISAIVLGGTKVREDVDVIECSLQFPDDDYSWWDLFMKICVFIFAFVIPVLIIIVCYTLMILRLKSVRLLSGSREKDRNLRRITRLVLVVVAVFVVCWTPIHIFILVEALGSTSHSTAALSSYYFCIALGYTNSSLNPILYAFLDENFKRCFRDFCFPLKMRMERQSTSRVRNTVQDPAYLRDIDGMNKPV

[35] = target: Serine/threonine-protein kinase B-raf (Homo sapiens) (UniProt P15056); assay: Inhibition of BRAF at 3 uM
[36] = target: Serine/threonine-protein kinase N1 (Homo sapiens) (UniProt Q16512); assay: Inhibition of PKN1 at 3 uM
[37] = target: Ankyrin repeat and protein kinase domain-containing protein 1 (Homo sapiens) (UniProt Q8NFD2); assay: Inhibition of ANKK1 at 3 uM
[38] = target: Death-associated protein kinase 3 (Homo sapiens) (UniProt O43293); assay: Inhibition of DAPK3 at 3 uM
Chain of Death-associated protein kinase 3 (Homo sapiens) (O43293 whole entry, looked up): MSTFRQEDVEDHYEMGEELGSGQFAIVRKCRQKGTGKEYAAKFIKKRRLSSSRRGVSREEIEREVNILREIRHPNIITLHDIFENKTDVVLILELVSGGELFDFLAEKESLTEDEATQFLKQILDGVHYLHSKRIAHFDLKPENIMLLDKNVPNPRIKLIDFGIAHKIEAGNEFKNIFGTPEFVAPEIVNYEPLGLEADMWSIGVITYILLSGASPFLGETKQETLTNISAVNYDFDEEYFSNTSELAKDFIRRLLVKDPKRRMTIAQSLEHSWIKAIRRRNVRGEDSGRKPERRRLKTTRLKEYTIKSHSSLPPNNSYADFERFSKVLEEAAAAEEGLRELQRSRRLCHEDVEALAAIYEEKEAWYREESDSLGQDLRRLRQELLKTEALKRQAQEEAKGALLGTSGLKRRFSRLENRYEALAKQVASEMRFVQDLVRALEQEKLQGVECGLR

[39] = target: Serine/threonine-protein kinase STK11 (Homo sapiens) (UniProt Q15831); assay: Inhibition of LKB1 at 3 uM
Chain of Serine/threonine-protein kinase STK11 (Homo sapiens) (Q15831 whole entry): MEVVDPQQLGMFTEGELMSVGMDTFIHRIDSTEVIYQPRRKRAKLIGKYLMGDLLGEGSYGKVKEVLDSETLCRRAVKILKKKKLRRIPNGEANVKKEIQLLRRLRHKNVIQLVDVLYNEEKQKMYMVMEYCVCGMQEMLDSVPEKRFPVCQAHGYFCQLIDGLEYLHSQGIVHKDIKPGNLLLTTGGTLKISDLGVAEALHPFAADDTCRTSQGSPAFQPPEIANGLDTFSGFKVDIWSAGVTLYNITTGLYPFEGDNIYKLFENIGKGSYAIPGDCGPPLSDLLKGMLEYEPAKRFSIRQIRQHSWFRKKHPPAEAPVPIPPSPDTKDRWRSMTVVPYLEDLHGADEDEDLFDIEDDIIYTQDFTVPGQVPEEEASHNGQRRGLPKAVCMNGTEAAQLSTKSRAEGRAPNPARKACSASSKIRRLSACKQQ

[40] = target: cAMP-dependent protein kinase catalytic subunit beta (Homo sapiens) (UniProt P22694); assay: Inhibition of PKAC-beta at 3 uM
[41] = target: Dual specificity protein kinase TTK (Homo sapiens) (UniProt P33981); assay: Inhibition of TTK at 3 uM
Chain of Dual specificity protein kinase TTK (Homo sapiens) (P33981 whole entry): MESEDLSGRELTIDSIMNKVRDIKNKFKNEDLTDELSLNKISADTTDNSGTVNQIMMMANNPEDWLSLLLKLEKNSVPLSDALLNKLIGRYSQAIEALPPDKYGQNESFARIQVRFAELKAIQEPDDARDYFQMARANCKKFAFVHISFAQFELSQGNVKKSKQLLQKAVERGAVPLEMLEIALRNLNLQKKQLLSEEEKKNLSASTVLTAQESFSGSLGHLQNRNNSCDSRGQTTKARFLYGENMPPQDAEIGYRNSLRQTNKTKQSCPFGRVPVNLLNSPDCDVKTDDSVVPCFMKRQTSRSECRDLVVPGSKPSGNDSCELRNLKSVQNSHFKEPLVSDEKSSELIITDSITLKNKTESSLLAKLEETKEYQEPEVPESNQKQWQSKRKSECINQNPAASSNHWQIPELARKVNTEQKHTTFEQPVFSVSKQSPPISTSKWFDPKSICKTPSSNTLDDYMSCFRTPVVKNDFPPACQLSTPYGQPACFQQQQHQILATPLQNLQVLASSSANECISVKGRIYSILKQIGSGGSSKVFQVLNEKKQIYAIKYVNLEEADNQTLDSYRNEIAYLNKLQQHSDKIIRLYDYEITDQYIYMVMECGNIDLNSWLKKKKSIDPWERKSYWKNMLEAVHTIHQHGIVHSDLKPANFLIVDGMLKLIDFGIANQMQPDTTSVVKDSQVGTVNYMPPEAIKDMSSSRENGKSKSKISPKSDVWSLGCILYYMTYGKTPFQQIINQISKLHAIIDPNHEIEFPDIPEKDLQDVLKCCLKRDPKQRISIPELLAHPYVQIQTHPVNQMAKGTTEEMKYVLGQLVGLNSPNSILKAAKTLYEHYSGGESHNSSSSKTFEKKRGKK

Rattus norvegicus [42] = species on record: Rattus norvegicus; conditions: 3 uM; remark: listed apart in the source
[43] = target: Phosphorylase b kinase gamma catalytic chain, skeletal muscle/heart isoform (Homo sapiens) (UniProt Q16816); assay: Inhibition of PHKG1 at 3 uM
[44] = target: Activin receptor type-2A (Homo sapiens) (UniProt P27037); assay: Inhibition of ACVR2A at 3 uM
Chain of Activin receptor type-2A (Homo sapiens) (P27037 whole entry): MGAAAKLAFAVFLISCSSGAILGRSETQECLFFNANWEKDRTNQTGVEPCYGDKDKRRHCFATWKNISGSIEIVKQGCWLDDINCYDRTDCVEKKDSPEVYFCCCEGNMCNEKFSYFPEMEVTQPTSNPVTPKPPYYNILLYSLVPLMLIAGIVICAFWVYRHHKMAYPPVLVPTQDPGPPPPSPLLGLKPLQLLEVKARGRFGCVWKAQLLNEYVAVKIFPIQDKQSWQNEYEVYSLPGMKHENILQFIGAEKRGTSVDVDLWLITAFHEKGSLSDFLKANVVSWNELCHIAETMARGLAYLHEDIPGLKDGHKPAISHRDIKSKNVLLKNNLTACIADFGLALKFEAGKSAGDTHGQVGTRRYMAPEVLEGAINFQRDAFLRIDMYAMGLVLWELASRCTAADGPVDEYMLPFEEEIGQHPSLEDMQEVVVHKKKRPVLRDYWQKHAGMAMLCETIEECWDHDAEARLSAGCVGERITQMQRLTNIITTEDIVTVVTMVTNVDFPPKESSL

[45] = target: Prostaglandin E2 receptor EP4 subtype (Homo sapiens) (UniProt P35408); assay: Inhibition of human prostanoid EP4 receptor at 3 uM; in short: as §1
[46] = target: Platelet-activating factor receptor (Homo sapiens) (UniProt P25105); assay: Inhibition of human PAF at 3 uM

Chain of Mast/stem cell growth factor receptor Kit (Homo sapiens), P10721 [V559D,V654A] (P10721 whole entry V559D/V654A): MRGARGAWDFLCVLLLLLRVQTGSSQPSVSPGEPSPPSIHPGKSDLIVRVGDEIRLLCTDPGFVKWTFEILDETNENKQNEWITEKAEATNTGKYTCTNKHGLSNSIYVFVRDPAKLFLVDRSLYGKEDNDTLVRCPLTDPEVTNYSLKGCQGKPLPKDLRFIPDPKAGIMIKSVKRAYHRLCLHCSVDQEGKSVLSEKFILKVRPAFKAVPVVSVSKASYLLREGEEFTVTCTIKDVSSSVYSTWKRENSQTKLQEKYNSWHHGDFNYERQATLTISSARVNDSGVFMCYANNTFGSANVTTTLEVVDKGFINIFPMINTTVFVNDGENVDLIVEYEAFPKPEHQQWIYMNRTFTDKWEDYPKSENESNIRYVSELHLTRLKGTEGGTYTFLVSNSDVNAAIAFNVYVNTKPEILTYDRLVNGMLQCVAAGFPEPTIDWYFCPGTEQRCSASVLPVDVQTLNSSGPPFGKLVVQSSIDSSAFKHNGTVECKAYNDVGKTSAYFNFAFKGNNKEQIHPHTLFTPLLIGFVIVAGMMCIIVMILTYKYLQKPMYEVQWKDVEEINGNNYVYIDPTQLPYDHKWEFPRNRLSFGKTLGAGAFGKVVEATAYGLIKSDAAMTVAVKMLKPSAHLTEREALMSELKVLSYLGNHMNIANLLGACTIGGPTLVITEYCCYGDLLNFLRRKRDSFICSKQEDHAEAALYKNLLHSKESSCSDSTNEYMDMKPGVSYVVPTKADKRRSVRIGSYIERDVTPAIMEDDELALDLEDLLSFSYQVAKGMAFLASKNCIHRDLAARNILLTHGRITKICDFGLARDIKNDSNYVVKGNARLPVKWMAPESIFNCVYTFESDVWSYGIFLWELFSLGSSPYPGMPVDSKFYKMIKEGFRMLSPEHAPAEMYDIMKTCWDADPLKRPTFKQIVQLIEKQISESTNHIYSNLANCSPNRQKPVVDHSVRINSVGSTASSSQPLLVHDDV
Chain of Mast/stem cell growth factor receptor Kit (Homo sapiens), P10721 [V559D] (P10721 whole entry V559D): as the sequence (P10721 whole entry V559D/V654A) above, with A654V counted along it

CN(C)CCOc1cc(-c2cn[nH]c2)ccc1NC(=O)C1COc2ccccc2O1 (stereo unspecified) [SR-3677]
inhibition [1]: < 10%
inhibition [2]: < 10%
inhibition [3]: < 10%
inhibition (Rattus norvegicus [4]): 17%
inhibition [5]: < 10%
inhibition [6]: < 10%
inhibition [7]: < 10%
inhibition [8]: < 10%
inhibition [9]: < 10%
inhibition [10]: < 10%
inhibition [11]: < 10%
inhibition [12]: < 10%
inhibition [13]: < 10%
inhibition [14]: < 10%
inhibition [15]: < 10%
inhibition [16]: < 10%
inhibition [17]: < 10%
inhibition [18]: < 10%
inhibition [19]: < 10%
inhibition [20]: < 10%
inhibition [21]: < 10%
inhibition [22]: < 10%
inhibition [23]: < 10%
inhibition [24]: < 10%
inhibition [25]: 43%
inhibition [26]: < 10%
inhibition [27]: < 10%
inhibition [28]: < 10%
inhibition [29]: < 10%
inhibition [30]: 2%
inhibition [31]: < 10%
inhibition [32]: 16%
inhibition [33]: < 10%
inhibition [34]: -7%
inhibition [35]: < 10%
inhibition [36]: < 10%
inhibition [37]: < 10%
inhibition [38]: < 10%
inhibition [39]: < 10%
inhibition [40]: < 10%
inhibition [41]: < 10%
inhibition (Rattus norvegicus [42]): -1%
inhibition [43]: < 10%
inhibition [44]: < 10%
inhibition [45]: 5%
inhibition [46]: -4%
